ChEMBL document CHEMBL5058577, “EUbOPEN Chemogenomics Library 2 (Multiplex)” (2022)

Test system: Fibroblast
Test: Multiplex assay against human fibroblast
Type: toxicity, cell-based
Summary of the method: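 Compound was added to live cells that had been stained at seeding with Hoechst33342, BioTracker Green Microtubule Cytoskeleton Dye, MitoTracker Red and Annexin V Alexa Fluor 680, and imaging followed on a CQ1 microscope at 37°C and 5% CO2. CellPathfinder machine-learning gating divided cells into Hoechst high-intensity objects or normal cells, normal cells into healthy, pyknosed or fragmented nuclei, and pyknosed cells into mitotic or apoptotic. Tubulin, mitochondrial-mass and membrane-permeability phenotypes are per cents of healthy-nucleus cells.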

[1] = 12 h, 1 µM, compound concentration 1 uM, replicate 1
[2] = 12 h, 1 µM, compound concentration 1 uM, replicate 2
[3] = 12 h, 10 µM, compound concentration 10 uM, replicate 1
[4] = 12 h, 10 µM, compound concentration 10 uM, replicate 2
[5] = 24 h, 1 µM, compound concentration 1 uM, replicate 1
[6] = 24 h, 1 µM, compound concentration 1 uM, replicate 2
[7] = 24 h, 10 µM, compound concentration 10 uM, replicate 1
[8] = 24 h, 10 µM, compound concentration 10 uM, replicate 2
[9] = 48 h, 1 µM, compound concentration 1 uM, replicate 1
[10] = 48 h, 1 µM, compound concentration 1 uM, replicate 2
[11] = 48 h, 10 µM, compound concentration 10 uM, replicate 1
[12] = 48 h, 10 µM, compound concentration 10 uM, replicate 2

CN1CCN(c2nc3cc(C(F)(F)F)ccc3n3cccc23)CC1.O=C(O)/C=C\C(=O)O.O=C(O)/C=C\C(=O)O
Population Apoptotic (%) [1]: 50% | Population Fragmented Nuclei (%) [1]: 18% | Population Healthy Nuclei (%) [1]: 71% | Population Hoechst High Intensity Objects (%) [1]: 0% | Population Membrane Permeable-Phenotype (%) [1]: 0% | Population Mitochondria Different-Phenotype (%) [1]: 5% | Population Mitotic Cells (%) [1]: 50% | Population Normal (%) [1]: 99% | Population Pyknosed Nuclei (%) [1]: 9% | Population Tubulin-Different-Phenotype (%) [1]: 27% | Total Cell Count [1]: 146 | Population Apoptotic (%) [2]: 26% | Population Fragmented Nuclei (%) [2]: 24% | Population Healthy Nuclei (%) [2]: 46% | Population Hoechst High Intensity Objects (%) [2]: 6% | Population Membrane Permeable-Phenotype (%) [2]: 6% | Population Mitochondria Different-Phenotype (%) [2]: 4% | Population Mitotic Cells (%) [2]: 73% | Population Normal (%) [2]: 93% | Population Pyknosed Nuclei (%) [2]: 30% | Population Tubulin-Different-Phenotype (%) [2]: 47% | Total Cell Count [2]: 107 | Population Apoptotic (%) [3]: 40% | Population Fragmented Nuclei (%) [3]: 29% | Population Healthy Nuclei (%) [3]: 59% | Population Hoechst High Intensity Objects (%) [3]: 2% | Population Membrane Permeable-Phenotype (%) [3]: 0% | Population Mitochondria Different-Phenotype (%) [3]: 25% | Population Mitotic Cells (%) [3]: 59% | Population Normal (%) [3]: 97% | Population Pyknosed Nuclei (%) [3]: 10% | Population Tubulin-Different-Phenotype (%) [3]: 69% | Total Cell Count [3]: 207 | Population Apoptotic (%) [4]: 60% | Population Fragmented Nuclei (%) [4]: 35% | Population Healthy Nuclei (%) [4]: 41% | Population Hoechst High Intensity Objects (%) [4]: 4% | Population Membrane Permeable-Phenotype (%) [4]: 4% | Population Mitochondria Different-Phenotype (%) [4]: 38% | Population Mitotic Cells (%) [4]: 40% | Population Normal (%) [4]: 95% | Population Pyknosed Nuclei (%) [4]: 22% | Population Tubulin-Different-Phenotype (%) [4]: 85% | Total Cell Count [4]: 117 | Population Apoptotic (%) [5]: 66% | Population Fragmented Nuclei (%) [5]: 16% | Population Healthy Nuclei (%) [5]: 72% | Population Hoechst High Intensity Objects (%) [5]: 1% | Population Membrane Permeable-Phenotype (%) [5]: 0% | Population Mitochondria Different-Phenotype (%) [5]: 2% | Population Mitotic Cells (%) [5]: 33% | Population Normal (%) [5]: 98% | Population Pyknosed Nuclei (%) [5]: 10% | Population Tubulin-Different-Phenotype (%) [5]: 23% | Total Cell Count [5]: 142 | Population Apoptotic (%) [6]: 40% | Population Fragmented Nuclei (%) [6]: 35% | Population Healthy Nuclei (%) [6]: 42% | Population Hoechst High Intensity Objects (%) [6]: 6% | Population Membrane Permeable-Phenotype (%) [6]: 7% | Population Mitochondria Different-Phenotype (%) [6]: 7% | Population Mitotic Cells (%) [6]: 59% | Population Normal (%) [6]: 93% | Population Pyknosed Nuclei (%) [6]: 22% | Population Tubulin-Different-Phenotype (%) [6]: 43% | Total Cell Count [6]: 104 | Population Apoptotic (%) [7]: 77% | Population Fragmented Nuclei (%) [7]: 24% | Population Healthy Nuclei (%) [7]: 64% | Population Hoechst High Intensity Objects (%) [7]: 6% | Population Membrane Permeable-Phenotype (%) [7]: 0% | Population Mitochondria Different-Phenotype (%) [7]: 32% | Population Mitotic Cells (%) [7]: 22% | Population Normal (%) [7]: 93% | Population Pyknosed Nuclei (%) [7]: 10% | Population Tubulin-Different-Phenotype (%) [7]: 75% | Total Cell Count [7]: 214 | Population Apoptotic (%) [8]: 63% | Population Fragmented Nuclei (%) [8]: 37% | Population Healthy Nuclei (%) [8]: 43% | Population Hoechst High Intensity Objects (%) [8]: 1% | Population Membrane Permeable-Phenotype (%) [8]: 6% | Population Mitotic Cells (%) [8]: 36% | Population Normal (%) [8]: 98% | Population Pyknosed Nuclei (%) [8]: 19% | Population Tubulin-Different-Phenotype (%) [8]: 86% | Total Cell Count [8]: 117 | Population Apoptotic (%) [9]: 44% | Population Fragmented Nuclei (%) [9]: 25% | Population Healthy Nuclei (%) [9]: 63% | Population Hoechst High Intensity Objects (%) [9]: 2% | Population Membrane Permeable-Phenotype (%) [9]: 1% | Population Mitochondria Different-Phenotype (%) [9]: 2% | Population Mitotic Cells (%) [9]: 55% | Population Normal (%) [9]: 97% | Population Pyknosed Nuclei (%) [9]: 11% | Population Tubulin-Different-Phenotype (%) [9]: 22% | Total Cell Count [9]: 162 | Population Apoptotic (%) [10]: 42% | Population Fragmented Nuclei (%) [10]: 37% | Population Healthy Nuclei (%) [10]: 40% | Population Hoechst High Intensity Objects (%) [10]: 3% | Population Membrane Permeable-Phenotype (%) [10]: 0% | Population Mitotic Cells (%) [10]: 57% | Population Normal (%) [10]: 96% | Population Pyknosed Nuclei (%) [10]: 21% | Population Tubulin-Different-Phenotype (%) [10]: 57% | Total Cell Count [10]: 102 | Population Apoptotic (%) [11]: 77% | Population Fragmented Nuclei (%) [11]: 22% | Population Healthy Nuclei (%) [11]: 68% | Population Hoechst High Intensity Objects (%) [11]: 7% | Population Membrane Permeable-Phenotype (%) [11]: 0% | Population Mitochondria Different-Phenotype (%) [11]: 28% | Population Mitotic Cells (%) [11]: 22% | Population Normal (%) [11]: 92% | Population Pyknosed Nuclei (%) [11]: 9% | Population Tubulin-Different-Phenotype (%) [11]: 77% | Total Cell Count [11]: 211 | Population Apoptotic (%) [12]: 63% | Population Fragmented Nuclei (%) [12]: 33% | Population Healthy Nuclei (%) [12]: 57% | Population Hoechst High Intensity Objects (%) [12]: 5% | Population Membrane Permeable-Phenotype (%) [12]: 1% | Population Mitochondria Different-Phenotype (%) [12]: 23% | Population Mitotic Cells (%) [12]: 36% | Population Normal (%) [12]: 94% | Population Tubulin-Different-Phenotype (%) [12]: 85% | Total Cell Count [12]: 118
